Data: ChEMBL document CHEMBL1145070, “Potent, small-molecule inhibitors of human mast cell tryptase. Antiasthmatic action of a dipeptide-based transition-state analogue containing a benzothiazole ketone” (J Med Chem, 2003)
Active and inactive are the calls of the source.

How the values were obtained:
Tryptase beta-1 [1] = target: T1, Tryptase beta-1 (Homo sapiens, UniProt Q15661); test: In vitro inhibition of human Tryptase beta.
Target sequence in this assay (Q15661 whole entry): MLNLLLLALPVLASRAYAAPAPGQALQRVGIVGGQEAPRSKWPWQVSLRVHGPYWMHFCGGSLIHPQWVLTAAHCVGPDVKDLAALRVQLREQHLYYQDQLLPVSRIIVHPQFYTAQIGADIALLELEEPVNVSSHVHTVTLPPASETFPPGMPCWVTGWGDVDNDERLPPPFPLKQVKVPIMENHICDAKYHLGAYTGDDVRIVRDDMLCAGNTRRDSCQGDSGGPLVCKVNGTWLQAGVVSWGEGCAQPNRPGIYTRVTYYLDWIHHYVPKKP

[2] = system: Cationic trypsin (Bos taurus); test: Beta-Trypsin inhibitory activity of compound was determined; NA= not active (<10% inhibition at 100 uM)
Tryptase beta-1 [3] = target: T1, Tryptase beta-1; test: Inhibitory activity of compound was determined against human Tryptase beta; NA= not active (<10% inhibition at 100 uM)
In short: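 β-Tryptase chromogenic assay, with absorbance read at 405 nm at 37 °C for 30 min after enzyme addition. […] Percent inhibition came from initial slopes versus the no-inhibitor control, fitted with a four-parameter logistic model.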
Target sequence in this assay (Q15661 31-275 limits assumed): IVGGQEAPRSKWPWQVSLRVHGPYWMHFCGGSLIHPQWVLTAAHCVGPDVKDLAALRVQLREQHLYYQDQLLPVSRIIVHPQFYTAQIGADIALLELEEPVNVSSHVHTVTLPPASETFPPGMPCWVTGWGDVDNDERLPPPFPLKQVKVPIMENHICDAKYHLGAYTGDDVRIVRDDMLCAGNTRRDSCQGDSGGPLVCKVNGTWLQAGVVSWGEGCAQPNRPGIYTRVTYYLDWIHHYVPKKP

Tryptase beta-1 [4] = target: T1, Tryptase beta-1; test: Inhibitory activity of compound was determined against human Tryptase beta
Target sequence in this assay (Q15661 whole entry): as the sequence (Q15661 whole entry) above

[5] = system: Cationic trypsin (Bos taurus); test: Ratio of Ki value of bovine trypsin to that of Ki value of tryptase
[6] = Ratio of Ki value kallikrein to that of Ki value of tryptase
[7] = target: Thrombin & trypsin (Homo sapiens) (UniProt P00734+P07477+P07478+P35030); test: Ratio of Ki value thrombin to that of Ki value of tryptase; type: protein assay
[8] = Ratio of Ki value plasmin to that of Ki value of tryptase

Structure (SMILES)	Ki (Tryptase beta-1 [1]) [nM]	other results
N=C(N)NCCCC(NC(=O)C1CCCC1)C(=O)c1nc2ccccc2s1 (centres undefined)	88	–
CC(=O)N1CCC[C@H]1C(=O)NC(CCCN=C(N)N)C(O)c1nc2ccccc2s1 (some centres undefined)	–	NA [2]: inactive; NA (Tryptase beta-1 [3]): inactive
N=C(N)NCCC[C@H](NC(=O)[C@@H]1CCCN1Cc1ccccc1)C(=O)c1nc2ccccc2s1	250	–
CC(=O)N1CC[C@H]1C(=O)N[C@@H](CCCN=C(N)N)C(=O)c1nc2ccccc2s1	20	–
N=C(N)NCCCCC(=O)c1nc2ccccc2s1	–	NA [2]: inactive; NA (Tryptase beta-1 [3]): inactive
CC(=O)N1C[C@H](O)C[C@H]1C(=O)N[C@@H](CCCNC(=N)N)C(=O)c1nc2ccccc2s1 (stereo in doubt; (2S) 6)	10	–
CC(=O)N1CC=C[C@H]1C(=O)N[C@@H](CCCN=C(N)N)C(=O)c1nc2ccccc2s1	38	–
CC(=O)N[C@@H](CC(C)C)C(=O)N[C@@H](CCCN=C(N)N)C(=O)c1nc2ccccc2s1	41	–
CCCC(NC(=O)[C@@H]1C[C@@H](O)CN1C(C)=O)C(=O)c1nc2ccccc2s1 (some centres undefined)	–	NA [2]: inactive; NA (Tryptase beta-1 [3]): inactive
CC(=O)N1C[C@H](O)C[C@H]1C(=O)N[C@@H](CCCNC(=N)N)C(=O)c1nc2ccccc2s1	22	–
CC(=O)N1CCC[C@@H]1C(=O)N[C@@H](CCCN=C(N)N)C(=O)c1nc2ccccc2s1	14000	IC50 (Tryptase beta-1 [4]): 2 nM
CC(=O)N1CC(=O)C[C@H]1C(=O)N[C@@H](CCCN=C(N)N)C(=O)c1nc2ccccc2s1	73	–
CC(=O)N1CCC[C@H]1C(=O)N[C@@H](CCCN=C(N)N)C(=O)c1nc2ccccc2s1	19	–
N=C(N)NCCC[C@H](NC(=O)c1ccc2ccccc2c1O)C(=O)N1CCCC1C(N)=O (some centres undefined)	330	Selectivity [5]: 0.5; Selectivity [6]: > 3000; Selectivity [7]: 1.3; Selectivity [8]: > 3000
CC(=O)NCC(=O)N[C@@H](CCCN=C(N)N)C(=O)c1nc2ccccc2s1	470	–
CC(=O)N1C[C@H](O)C[C@H]1C(=O)N[C@@H](CCCNC(=N)N)C(=O)c1nc2ccccc2s1 (stereo in doubt; (2R) 6)	380	–
CC(=O)N1C[C@H](O)C[C@H]1C(=O)NC(CCCN=C(N)N)C(=O)c1nccs1 (some centres undefined)	180	–
CC(=O)N1C[C@H](O)C[C@H]1C(=O)NC(CCCN)C(=O)c1nc2ccccc2s1 (some centres undefined)	90	–
N=C(N)c1ccc2nc(Cc3nc4ccc(C(=N)N)cc4[nH]3)[nH]c2c1	140	–
COS(=O)(=O)N1CCC[C@H]1C(=O)N[C@@H](CCCN=C(N)N)C(=O)c1nc2ccccc2s1	33	–
CN[C@H](Cc1ccccc1)C(=O)N1CCC[C@H]1C(=O)N[C@@H](CCCN=C(N)N)C(=O)c1nc2ccccc2s1	6.5	–
